Compound activity deposited in PubChem by several laboratories.
A selection: hits, their analogues and other compounds. The true share with any hit is near 2%.
Autophagy mod = modulators of autophagy. 190,000 compounds, 0.98% hits. calls only at 10 µM (by protocol). MEF GFP-LC3 puncta imaging; test concentration mostly 10 µM;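 active means percentage of spot-positive cells more than 3 SD above its plate mean, without a fluorescence outlier flag or 80% toxicity; inconclusive means no clear call, values can overlap the other calls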;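 further: spot-positive cell cutoff set from DMSO-treated cells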
Dynein transport = dynein cargo transport inhibition. 3617.4 mouse cells, GR-EGFP nuclear translocation imaging; test concentration mostly 20 µM; stimulated with dexamethasone, 1 µM; hits give low values. z-score, hits read low. 220,000 compounds, 0.47% hits. AID 1381;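 active means plate z-score of nuclear minus cytoplasmic receptor signal below a set negative limit, without overly bright fluorescence or cell loss, cut at about -3.5 in these data, passing the limit was not always enough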;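 further: z-score of nuclear minus cytoplasmic ring GR-EGFP intensity difference per well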
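medium = tetracycline-free induction medium containing charcoal-stripped FBS | also added = 1.0 µM final dexamethasone stimulus | schedule = 48 h induction, 1 h compound, 30 min dex at 37 °C | technique = fixed, Hoechst-stained cells imaged at 10x for EGFP | measure = GR-EGFP nuclear translocation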
Insulin prom inh = TRM-6 insulin promoter activity inhibition. TRM-6 cells (human fetal islet line), insulin promoter-eGFP reporter, imaging; reporter expression induced with tamoxifen. inhibition, % at 2 µM. 130,000 compounds, 0.9% hits;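 active means inhibition above the mean plus 3 SD, with well images judged a real hit on visual review, cut at about 60% in these data, passing the limit was not always enough; inconclusive means inhibition over the cutoff but images rejected on review; inactive means inhibition not above the cutoff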
Insulin prom up = MIN6 insulin promoter up-regulation | MIN6 insulin promoter-GFP reporter, high-content imaging; hits give high values | z-score at 5 µM | 190,000 compounds, 0.3% hits | AID 1625;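 active means z-score above 3 at 5 µM with at least 500 cells counted in the well; inconclusive means wells under 500 cells, flagged as cytotoxic or low count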
Dynein inh conf = dynein cargo transport inhibition, confirmation | 3617.4 GR-EGFP nuclear translocation imaging, dexamethasone-induced | shares compounds with Dynein transport | 1,000 compounds, 69% hits | calls only at 20 µM;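 active means inhibition of receptor movement into the nucleus at or above a set limit in both runs, with normal cell brightness and cell count; inconclusive means limit reached in only one run, brightness and count normal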;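 further: dexamethasone at 1 µM final in well for 30 min; nuclear minus cytoplasmic GR-EGFP mean intensity difference in channel 2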
The depositor's hits bear a star; i = inactive; u = inconclusive; x = no result given; + = active, no number.

SMILES	Autophagy mod	Dynein transport	Insulin prom inh	Insulin prom up	Dynein inh conf
O=C1N/C(=N/S(=O)(=O)Cc2ccccc2)S/C1=C/c1ccc2c(c1)OCO2	x	-0.211	x	0.28	x
O=[N+]([O-])c1ccc(/C=C/C2=NN(c3ccccc3)C(c3ccco3)C2)cc1 (stereo not drawn)	u	-5.49	-284.6	0.77	x
O=C(c1ccc(Cl)c(S(=O)(=O)NCc2ccco2)c1)N1CCN(c2ccccc2F)CC1	i	-1.37	-21.7	x	x
COc1ccc(CN=Cc2[nH]c3ccc(Br)c(Cl)c3c2O)cc1	i	-4.96*	-6.8	x	+
Cc1cc(C)cc(N=Cc2[nH]c3ccc(Br)c(Cl)c3c2O)c1	u	-9.13	-46.7	x	+
CS(=O)(=O)N(CC(N)=O)Cc1ccc(Cl)cc1	i	0.174	-295.4	-0.61	x
CC(C)CC(NC(=O)C(NC(=O)C1OC2OC(C)(C)OC2C2OC(C)(C)OC12)C(C)C)C(=O)O (stereo not drawn)	i	-0.206	x	0.02	x
CCCn1nc(-c2ccccc2)c2nc3ccccc3nc21	+	-4.51	x	2.9	i
CC(C)N1C(=O)/C(=C/c2nc3ccccc3c(=O)n2-c2ccccc2)c2ccccc21	i	-4.06*	39.1	0.09	+
COC(=O)c1ccc(C)c(NS(=O)(=O)c2ccc(C)c([N+](=O)[O-])c2)c1	i	0.164	-62.5	1.16	x
CC1CCCN(c2ccc(C(=O)NCc3cccs3)cn2)C1 (stereo not drawn)	i	0.954	27.6	x	x
CN1CCN(c2ccccc2NC(=O)COc2ccccc2)CC1	i	0.223	-63.9	-0.08	x
COCCCNCC(O)COc1ccccc1F (stereo not drawn)	i	0.105	x	0.27	x
CC(=O)Nc1c([N+](=O)[O-])cc(C)c(Cl)c1[N+](=O)[O-]	i	-5.8*	x	-1.01	+
COc1ccc(N(C(=O)c2ccco2)C(C(=O)NC2CCCCC2)c2cccs2)cc1OC (stereo not drawn)	i	0.378	-33.3	x	x
O=c1c2ccccc2c(C=NC2CCN(Cc3ccccc3)CC2)c(O)n1Cc1ccc2c(c1)OCO2	i	-0.526	x	-0.31	x
CC(C)(C)c1ccc(-c2cn(-c3ccc(Br)cc3)c3[n+]2CCCS3)cc1	i	-1.14	-37.5	u	x
Nc1sc(-c2ccccc2)c(Cc2ccccc2)c1C(=O)O	i	0.17	63.6	0.92	x
Cc1ccc(S(=O)(=O)N[C@@H](Cc2ccccc2)C(=O)CCl)cc1	i	-4.49*	13.6	x	i
C=CCSC(=C(C#N)C#N)c1cc2c([nH]1)CCCC2	i	-4.01*	-35.7	0.75	+
CCOC(=O)C1=C(Cc2ccc(F)cc2)C(=O)c2ccccc2C1=O	i	-1.74	-22.2	1.56	x
COC(=O)c1cc([N+](=O)[O-])c(-n2ccnc2)c([N+](=O)[O-])c1	i	-3.52*	14.8	-0.08	+
CCCCCC(=O)Nc1ccc(-c2csc(N)n2)cc1	i	-0.595	x	x	x
CC1(C)CC(=O)C2=C(C1)OC1=C(C(=O)CC(C)(C)C1)C2c1ccc(O)cc1O	i	-5.16	42.9	0.6	+
Clc1ccc(-c2csc3ncnc(Cl)c23)cc1	i	-3.97*	27.0	-0.14	+
SMILES	Autophagy mod	Dynein transport	Insulin prom inh	Insulin prom up	Dynein inh conf
Cc1ccc(C(=O)/C=C/c2ccc(-c3ccccc3[N+](=O)[O-])o2)cc1	i	-0.716	-29.6	0.12	x
Cc1cccc(Cn2nnc3c2C(=O)c2ccccc2C3=O)c1	i	-0.795	-69.2	0.19	x
COc1ccc(N/C=C/c2nc(SC)nnc2C)cc1	+	-4.02	x	0.26	i
Nc1c(C(=O)C2CC2)sc2nc(-c3cccs3)cc(C(F)(F)F)c12	u	-5.61	-185.7	x	i
CCOC(=O)c1cc(-c2ccc(OC)cc2)nc2c1c(C)nn2CCC#N	i	-0.258	-350.0	-1.95	x
BrC(=C\c1ccccc1)/C=N/n1cnnc1	i	-3.7*	-120.0	-0.47	+
Cc1ccc(-c2csc3ncnc(Sc4nnc(CN5CCCCCC5=O)o4)c23)cc1	+	-3.85*	x	0.74	+
O=C(Nc1ccc(C2=NCCN2)cc1)c1ccc(Cl)c(C(=O)Nc2ccc(C3=NCCN3)cc2)c1	x	0.321	x	-0.23	x
O=C(c1nnsc1S(=O)(=O)c1ccc(Cl)cc1)N1CCOCC1	i	-6*	x	0.28	+
CC(=O)c1ccc(Sc2nnnn2-c2ccccc2)c([N+](=O)[O-])c1	i	-4.27*	34.5	0.91	i
CCN(CC)c1ccc(NC(=O)c2ccccc2OCC(=O)OC)cc1	i	0.753	x	0.38	x
CC(C)(C)OC(=O)NCCc1nnc(S(=O)(=O)Cc2ccc(Cl)cc2Cl)o1	i	-6.28*	23.1	-0.27	u
COc1ccc(N=CC2=C(Nc3ccc(OC)cc3)c3c(C)nn(-c4ccccn4)c3CC2)cc1	i	-4.3	25.6	x	i
Nc1c(C(=O)N/N=C/c2ccc(F)cc2)oc2nc(-c3ccccc3)cc(-c3ccco3)c12	x	-4.08	x	2.04	i
COc1ccc(CN(C)C(=O)CCl)cc1	i	-4.35*	-5.9	0.33	+
COc1ccc(/C=c2\s/c(=C/C(=O)c3ccc(C)cc3)[nH]c2=O)cc1OC	i	-6.6	-87.9	2.82	i
O=C(COC(=O)Cc1ccccc1[N+](=O)[O-])NCc1ccc(F)cc1	i	-0.812	x	1.12	x
COc1ccccc1NC(=O)Cc1nnc(SCC(=O)Nc2ccccc2F)n1C	i	2.96	0.0	-0.13	x
CCN(CC)Cc1cc(O)c(CN(CC)CC)cc1O	i	-4.88*	x	0.73	+
C#CC(=O)N(c1cc(OC)ccc1OC)C(C(=O)NC1CCCC1)c1cccs1 (stereo not drawn)	i	-5.06*	x	-0.15	+
CCc1nc2ccccc2c2nc3ccccc3n12	i	-0.195	6.5	-0.84	x
COc1c(Br)cc(Br)cc1/C=N/NC(=O)c1ccncc1	i	-0.78	x	0.11	x
CCCn1c(CC)nc([N+](=O)[O-])c1S(=O)(=O)c1ccccc1	i	-5.09*	30.0	0.66	+
Nc1nc(Sc2c([N+](=O)[O-])cc(C(F)(F)F)cc2[N+](=O)[O-])n[nH]1	x	-7.12*	x	1.12	+
O=C(Cn1c(=O)c2c(ncn2Cc2ccccc2)n(Cc2ccccc2)c1=O)NC1CC1	i	-0.335	-15.2	-0.07	x
SMILES	Autophagy mod	Dynein transport	Insulin prom inh	Insulin prom up	Dynein inh conf
O=c1c2c3c(sc2nc2n1CCCCC2)C(O)CCC3 (stereo not drawn)	i	1.63	x	-0.32	x
Cn1c(=O)c([N+](=O)[O-])c(Cl)c2ccccc21	i	-6.31*	x	x	+
C#CC(=O)N(c1ccc(OC)cc1OC)C(C(=O)NC1CCCC1)c1cccs1 (stereo not drawn)	i	-4.44*	-387.8	u	+
CC1=NOC(=O)/C1=C\c1ccc(-c2cccc(Cl)c2)o1	i	-0.416	5.7	0.7	x
CCOC(=O)c1c(NC(=O)/C=C/C(=O)O)sc(C)c1-c1ccc(Cl)cc1	i	-8.2*	x	-0.9	+
Cc1cccc(NC(=O)CN2C(=O)N/C(=C/c3cc(C)n(-c4ccncc4)c3C)C2=O)c1	i	0.291	7.1	-0.09	x
COc1ccc(C(=O)C(CN2CCOCC2)c2ccccc2)cc1F (stereo not drawn)	i	-3.99*	71.4*	0.13	+
O=C(c1ccccc1)c1cc(Cl)ccc1N1C(=O)C=CC1=O	i	-4.47*	i	0.36	+
